# Experimental data pooled from the literature.
# Lines come from different studies, so protocols differ.
# SIGMAR1: Sigma non-opioid intracellular receptor 1 (SIGMAR1, Homo sapiens, UniProt Q99720)
# HTR2A: 5-hydroxytryptamine receptor 2A (HTR2A, Homo sapiens, UniProt P28223)
# Oprm1: Mu-type opioid receptor (Oprm1, Mus musculus, UniProt P42866)
SMILES,target,observed,method,setting,quantity,value
N#Cc1ccccc1-c1cc(-c2ccccn2)cn(-c2ccccc2)c1=O,"Glutamate receptor ionotropic, kainate 2 (Grik2, Rattus norvegicus, UniProt P42260)",ion current,patch clamp,,IC50,58000 nM
CN1CC[C@@]23CCCC[C@@H]2[C@@H]1Cc1ccc(O)cc13,SIGMAR1,ligand displacement,radioligand,,Ki,2670 nM
O=[N+]([O-])c1cn2c(n1)OC[C@@H](OCc1ccc(OC(F)(F)F)cc1)C2,"ddn (Mycobacterium tuberculosis, UniProt P9WP15)",binding,fluorescence,,Kd,13900 nM
NCCc1c[nH]c2cc(F)ccc12,HTR2A,ligand displacement,radioligand,,Ki,606 nM
O=C(N[C@@H]1C=C[C@@]2(O)[C@H]3Cc4ccc(O)c5c4[C@@]2(CCN3CC2CC2)[C@H]1O5)c1c[nH]c2cnccc12,Oprm1,ligand displacement,radioligand,,Ki,0.56 nM
COC(=O)/C=C/C(=O)N[C@@H]1CC[C@@]2(O)[C@H]3Cc4ccc(O)c5c4[C@@]2(CCN3CC2CC2)[C@H]1O5,"Kappa-type opioid receptor (OPRK1, Homo sapiens, UniProt P41145, E297K)",ligand displacement,radioligand,cell membranes,IC50,4.29 nM
O=C(N[C@H]1C=C[C@@]2(O)[C@H]3Cc4ccc(O)c5c4[C@@]2(CCN3CC2CC2)[C@H]1O5)c1n[nH]c2ccccc12,Oprm1,ligand displacement,radioligand,,Ki,0.33 nM
NCCc1c[nH]c2ccc(Cl)cc12,HTR2A,ligand displacement,radioligand,,Ki,889 nM
CN[C@@H](C)[C@@H](O)c1ccccc1,SIGMAR1,ligand displacement,radioligand,,Ki,> 10000 nM
O=C(N[C@@H]1C=C[C@@]2(O)[C@H]3Cc4ccc(O)c5c4[C@@]2(CCN3CC2CC2)[C@H]1O5)c1c[nH]c2cccnc12,Oprm1,ligand displacement,radioligand,,Ki,0.41 nM
